In ChEMBL document CHEMBL1914345 (Bioorg Med Chem Lett, 2011):

What was measured:
[1] = Ratio of Kd(app) for sodium channel to Kd(app) for retinal rod CNGA1/CNGB1
[2] = Inhibition of retinal rod CNGA1/CNGB1 expressed in Xenopus laevis oocytes assessed as blockade of cGMP-induced current at -50 mV holding potential by patch-clamp electrophysiology; format: cell-based; settings: oocyte; read-out: Kd(app)
Outline: (§1)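 Heteromeric retinal CNGA1 plus CNGB1 channels expressed in Xenopus laevis oocytes. Currents activated by 2 mM cGMP and recorded at both +50 and -50 mV. Apparent Kd taken by fitting current amplitudes to a single-binding-site block equation.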

[3] = Inhibition of retinal rod CNGA1/CNGB1 expressed in Xenopus laevis oocytes assessed as blockade of cGMP-induced current at +50 mV holding potential by patch-clamp electrophysiology; format: cell-based; settings: oocyte; read-out: Kd(app); outline: as §1
[4] = system: Oocyte; assay: Ratio of tetracaine Kd(app) to compound Kd(app) for retinal rod CNGA1/CNGB1 expressed in Xenopus laevis oocytes; format: cell-based
[5] = system: Oocyte; assay: Ratio of 2-(dimethylamino)ethyl 4-(octylamino)benzoate Kd(app) to compound Kd(app) for retinal rod CNGA1/CNGB1 expressed in Xenopus laevis oocytes; format: cell-based

SMILES | Ratio [1] | Kd [2] [nM] | Kd [3] [nM] | Ratio [4] | Ratio [5]
CCCCNc1ccc(C(=O)OCC[N+](C)(C)CCCNCCCN)cc1 | 100 |  |  |  | 
CCCCCCCCNc1ccc(C(=O)OCCN(C)C)cc1[N+](=O)[O-] |  | 12600 | 8000 |  | 
CCCCNc1ccc(C(=O)OCCN(C)C)cc1Cl |  | 12800 | 3000 |  | 
CCCCCCCCNc1ccc(C(=O)OCCN(C)C)cc1 |  | 1720 | 800 |  | 
CCCCNc1ccc(C(=O)OCCN(C)C)cc1[N+](=O)[O-] |  | 19600 | 5500 |  | 
CCCCNc1ccc(C(=O)OCCN(C)C)cc1C |  | 28100 | 7800 |  | 
CCCCCCCCNc1ccc(C(=O)OCCN(C)C)cc1OC |  | 3000 | 1250 |  | 
CCCCNc1ccc(C(=O)OCCN(C)C)cc1OC |  | 18300 | 4300 |  | 

Further compounds by falling Kd [2], results first:

Ratio [1] | Kd [2] [nM] | Kd [3] [nM] | Ratio [4] | Ratio [5] | SMILES
 | 1410 | 500 |  |  | CCCCCCCCNc1ccc(C(=O)OCCN(C)C)cc1C
 | 750 | 200 | 50 | 8 | CCCCCCCCNc1ccc(C(=O)OCCN(C)C)cc1F
 | 380 | 140 | 50 | 8 | CCCCCCCCNc1ccc(C(=O)OCCN(C)C)cc1Cl
 | 240 | 140 | 50 | 8 | CCCCCCCCNc1ccc(C(=O)OCCN(C)C)cc1Br
 | 220 | 100 | 50 | 8 | CCCCCCCCNc1ccc(C(=O)OCCN(C)C)c(Cl)c1
